In ChEMBL document CHEMBL4619772 (J Med Chem, 2020):

How the values were obtained:
[1] = Selectivity index, ratio of CC50 for human A549 cells to EC50 for HIV/EBOV-GP infected in human A549 cells; type: toxicity, cell-based; details: read-out: Ratio CC50/EC50
Procedure, shortened: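 Ratio CC50/EC50. CC50 is A549 cytotoxicity by CellTiter 96 aqueous nonradioactive cell proliferation assay.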

A549 [2] = assay: Inhibition of pseudotyped HIV/MARV GP infected in human A549 cells assessed as reduction in virus entry at 12.5 uM measured after 48 hrs by luciferase reporter gene assay relative to control; type: cell-based; details: Marburgvirus
Procedure, shortened: (§1)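 Low-passage A549 cells are infected with HIV-based pseudovirions carrying EBOV or MARV GP and a luciferase reporter, with or without compound at 12.5 μM. […] Toremifene is the positive control.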

[3] = Inhibition of pseudotyped HIV/EBOV GP infected in human A549 cells assessed as reduction in virus entry measured after 48 hrs by luciferase reporter gene assay; type: cell-based, Ebolavirus; details: Orthoebolavirus, A549, 48 h
[4] = Inhibition of pseudotyped HIV/MARV GP infected in human A549 cells assessed as reduction in virus entry measured after 48 hrs by luciferase reporter gene assay; type: cell-based, Marburgvirus; details: Orthomarburgvirus, A549, 48 h
A549 [5] = assay: Inhibition of pseudotyped HIV/EBOV GP infected in human A549 cells assessed as reduction in virus entry at 12.5 uM measured after 48 hrs by luciferase reporter gene assay relative to control; type: cell-based; details: Ebolavirus; procedure, shortened: as §1
[6] = Metabolic stability in human liver microsomes assessed as parent compound remaining after 60 mins in presence of NADPH by HPLC analysis; type: ADME, Microsome; details: read-out: Stability
Procedure, shortened: (§2)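 Stability is reported as % of compound remaining after 60 min incubation in plasma or liver microsomes, relative to t0.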

[7] = Metabolic stability in Sprague-Dawley rat pooled plasma assessed as parent compound remaining at 20 uM after 60 mins by HPLC analysis; type: ADME, cell-free; details: read-out: Stability; procedure, shortened: as §2
Zaire ebolavirus = assay: Antiviral activity against Ebola virus 1976 Mayinga infected in human HeLa cells pretreated for 1 hr followed by virus infection measured after 24 hrs by Hoechst staining-based immunofluorescence assay; type: functional, organism-based
Cytochrome P450 2C9 = Cytochrome P450 2C9 (Homo sapiens, UniProt P11712); assay: Inhibition of recombinant human CYP2C9 expressed in baculovirus infected insect cell microsomes using vivid BOMF as substrate preincubated for 10 mins followed by substrate addition and measured after 25 mins in presence of […] by fluorescence assay; type: ADME
Procedure, shortened: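 CYP2C9 inhibition IC50 is determined with 30 μM sulfaphenazole as positive inhibitor control, from three replicates; errors are estimated <10%.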

[8] = Metabolic stability in Fischer F344 rat liver microsomes assessed as parent compound remaining after 60 mins in presence of NADPH by HPLC analysis; type: ADME, Microsome; details: read-out: Stability; procedure, shortened: as §2
Cytochrome P450 3A4 = Cytochrome P450 3A4 (Homo sapiens, UniProt P08684); assay: Inhibition of recombinant human CYP3A4 expressed in baculovirus infected insect cell microsomes using vivid DBOMF as substrate preincubated for 10 mins followed by substrate addition and measured after 25 mins in presence of […] by fluorescence assay; type: ADME
Procedure, shortened: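 CYP3A4 inhibition IC50 is determined with 10 μM quinidine as positive inhibitor control, from three replicates; errors are estimated <10%.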

Marburgvirus = assay: Antiviral activity against Marburg virus Lake Victoria, 2005 Angola infected in human HeLa cells pretreated for 1 hr followed by virus infection measured after 24 hrs by Hoechst staining-based immunofluorescence assay; type: functional, organism-based, Lake Victoria marburgvirus; details: Orthomarburgvirus, Angola2005, HeLa
[9] = Selectivity index, ratio of CC50 for human HeLa cells to EC50 for Ebola virus 1976 Mayinga in human HeLa cells; type: toxicity, cell-based; details: read-out: Ratio CC50/EC50
[10] = Metabolic stability in human pooled plasma assessed as parent compound remaining at 20 uM after 60 mins by HPLC analysis; type: ADME, cell-free; details: read-out: Stability; procedure, shortened: as §2

Sequence of Cytochrome P450 2C9 (P11712 whole entry): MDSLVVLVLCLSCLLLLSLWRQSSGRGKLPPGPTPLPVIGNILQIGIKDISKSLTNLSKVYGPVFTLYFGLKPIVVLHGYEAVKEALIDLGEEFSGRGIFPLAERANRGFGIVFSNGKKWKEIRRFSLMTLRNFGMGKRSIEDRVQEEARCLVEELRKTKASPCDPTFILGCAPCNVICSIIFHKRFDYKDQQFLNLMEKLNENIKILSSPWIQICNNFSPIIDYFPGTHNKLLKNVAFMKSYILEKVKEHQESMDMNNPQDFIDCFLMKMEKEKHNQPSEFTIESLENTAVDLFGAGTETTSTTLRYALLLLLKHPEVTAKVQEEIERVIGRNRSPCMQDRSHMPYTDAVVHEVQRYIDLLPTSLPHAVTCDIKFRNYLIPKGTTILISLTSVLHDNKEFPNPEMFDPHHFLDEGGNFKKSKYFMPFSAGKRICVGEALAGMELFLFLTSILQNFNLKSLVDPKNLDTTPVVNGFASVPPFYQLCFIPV
Sequence of Cytochrome P450 3A4 (P08684 whole entry): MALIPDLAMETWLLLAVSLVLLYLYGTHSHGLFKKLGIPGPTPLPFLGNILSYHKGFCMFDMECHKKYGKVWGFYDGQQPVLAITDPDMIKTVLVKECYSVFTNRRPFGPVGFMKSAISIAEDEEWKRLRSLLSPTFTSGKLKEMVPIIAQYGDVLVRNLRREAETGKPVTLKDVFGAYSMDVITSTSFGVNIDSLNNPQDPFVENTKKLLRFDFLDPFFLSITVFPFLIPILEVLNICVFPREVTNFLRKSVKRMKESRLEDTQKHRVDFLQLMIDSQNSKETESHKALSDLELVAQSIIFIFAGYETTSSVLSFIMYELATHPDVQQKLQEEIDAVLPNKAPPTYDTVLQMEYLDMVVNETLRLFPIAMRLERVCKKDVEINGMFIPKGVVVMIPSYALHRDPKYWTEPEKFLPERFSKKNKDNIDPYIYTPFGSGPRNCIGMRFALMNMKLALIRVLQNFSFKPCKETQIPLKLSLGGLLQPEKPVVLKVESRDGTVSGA

Row | SMILES | selectivity ratio [1] | inhibition (A549 [2]) | EC50 [3] | EC50 [4] | inhibition (A549 [5]) | further results
1 | O=C(Nc1ccc(N2CCC(F)(F)CC2)cc1)c1ccc(CN2CCCCC2)cc1 | 69 | 88.8% | 0.82 µM | 1.88 µM | 99.7% | –
2 | COC(=O)c1ccc(NC(=O)c2ccc(C(=O)N3CCCCC3)cc2)cc1 | – | 0% | – | – | 12.9% | –
3 | O=C(Nc1ccc(C2CC2)cc1)c1ccc(CN2CCCCC2)cc1 | 22 | 66.2% | 4.57 µM | 2.65 µM | 74.3% | –
4 | CC(c1ccc(C(=O)NCCOC2CCCCC2)cc1)N1CCCCC1 (configuration not stated) | – | 42.5% | – | – | 52.4% | –
5 | O=C(Nc1ccc(C2CCCCC2)cc1)c1ccc(CN2CCCCC2)cc1 | 101 | 73.4% | 0.99 µM | 0.96 µM | 98.1% | –
6 | O=C(Nc1ccc(C23CC4CC(CC(C4)C2)C3)cc1)c1ccc(CN2CCCCC2)cc1 | 231 | 99% | 0.035 µM | 0.38 µM | 99.4% | remaining at 1 h [6]: 75%; remaining at 1 h, 20 µM [7]: 96%; EC50 (Zaire ebolavirus): 0.11 µM; IC50 (Cytochrome P450 2C9): > 100 µM; remaining at 1 h [8]: 71%; IC50 (Cytochrome P450 3A4): > 100 µM; EC50 (Marburgvirus): 1.23 µM; selectivity ratio [9]: 202; remaining at 1 h, 20 µM [10]: 100%
7 | COC(=O)c1ccc(NC(=O)c2cccc(CN3CCCCC3)c2)cc1 | – | 5.9% | – | – | 13% | –
8 | CC1(C)CN(C(=O)c2ccc(CN3CCCCC3)cc2)c2ccccc21 | 33 | 21.4% | 2.22 µM | 2.9 µM | 87.3% | –
9 | O=C(c1ccc(CN2CCCCC2)cc1)N1CC2(CC2)c2ccccc21 | – | 34.4% | – | – | 74.5% | –
10 | COC(=O)c1cccc(NC(=O)c2ccc(CN3CCCCC3)cc2)c1 | – | 0% | – | – | 0% | –
11 | O=C(Nc1ccc(C(F)(F)F)cc1)c1ccc(CN2CCCCC2)s1 | 9 | 70% | 5.6 µM | 3.65 µM | 80.2% | –
12 | O=C(Nc1ccc(Cl)c(C(F)(F)F)c1)c1ccc(CN2CCCCC2)cc1 | 7 | 98.2% | 1.52 µM | 1.24 µM | 99.6% | –
13 | N#CC(c1ccc(NC(=O)c2ccc(CN3CCCCC3)cc2)cc1)C1CCCC1 (configuration not stated) | 99 | 94% | 0.73 µM | 1.63 µM | 96.8% | –
14 | COC(=O)c1ccc2c(c1)CCN2C(=O)c1ccc(CN2CCCCC2)cc1 | – | 51.2% | – | – | 41.7% | –
15 | CC(c1ccc(C(=O)N2CCc3ccc(C(F)(F)F)cc32)cc1)N1CCCCC1 (configuration not stated) | 21 | 76.9% | 1.56 µM | 1.73 µM | 95.6% | –
16 | COC(=O)c1ccc2c(c1)CCN2C(=O)c1ccc(CN2CCCCC2)s1 | – | 0% | – | – | 38.9% | –
17 | COC(=O)c1ccc(NC(=O)c2ccc(CN3CCN(C)CC3)cc2)cc1 | – | 30.3% | – | – | 29.4% | –
18 | O=C(c1ccc(CN2CCCCC2)cc1)N1CCc2ccc(F)cc21 | – | 13.5% | – | – | 20.1% | –
19 | CN(C)CCOc1ccc(/C(=C(/CCCl)c2ccccc2)c2ccccc2)cc1 [TOREMIFENE] | – | – | 0.09 µM | – | – | EC50 (Zaire ebolavirus): 0.67 µM; EC50 (Marburgvirus): 3.25 µM
20 | O=C(Nc1ccc(C(F)(F)F)cc1)c1ccc(CN2CCCCC2)cc1 | 9 | 79.3% | 3.87 µM | 5.7 µM | 89.9% | –
21 | CS(=O)(=O)c1ccc(NC(=O)c2ccc(CN3CCCCC3)cc2)cc1 | – | 17.4% | – | – | 0% | –
22 | O=C(NCC1CCC(F)(F)CC1)c1ccc(CN2CCCCC2)cc1 | – | 23% | – | – | 42.9% | –

Row | SMILES | selectivity ratio [1] | inhibition (A549 [2]) | EC50 [3] | EC50 [4] | inhibition (A549 [5]) | further results
23 | O=C(Nc1ccc(C(F)(F)F)c(Cl)c1)c1ccc(CN2CCCCC2)cc1 | 9 | 98.5% | 2.34 µM | 2.05 µM | 99.7% | –
24 | O=C(c1ccc(CN2CCCCC2)cc1)N1CCc2ccc(Cl)cc21 | 14 | 42.4% | 2.22 µM | 2.31 µM | 81.5% | –
25 | O=C(c1ccc(CN2CCCCC2)cc1)n1ccc2ccc(C(F)(F)F)cc21 | – | 0% | – | – | 0% | –
26 | COC(=O)c1ccc2c(c1)CCCN2C(=O)c1ccc(CN2CCCCC2)cc1 | – | 0% | – | – | 25.1% | –
27 | COC(=O)c1ccc(NC(=O)c2ccc(CN3CCCCC3)s2)cc1 | – | 27.2% | – | – | 33.8% | –
28 | O=C(Nc1ccc(C(F)(F)F)nc1)c1ccc(CN2CCCCC2)cc1 | – | 9.4% | – | – | 5.4% | –
29 | CC(C)c1ccc(NC(=O)c2ccc(CN3CCCCC3)cc2)cc1 | 10 | 67.5% | 2.87 µM | 2.1 µM | 93.1% | –
30 | O=C(Nc1ccc(C2CCCCC2)cc1)c1ccc(CN2CCCCC2)c(F)c1 | 382 | 71% | 0.38 µM | 1.33 µM | 96.1% | remaining at 1 h [6]: 28%; remaining at 1 h, 20 µM [7]: 86%; EC50 (Zaire ebolavirus): 1.04 µM; remaining at 1 h [8]: 23%; EC50 (Marburgvirus): 16.6 µM; selectivity ratio [9]: 128; remaining at 1 h, 20 µM [10]: 87%
31 | CC(c1ccc(C(=O)N2CCc3cc(C(C)(C)C)ccc32)cc1)N1CCCCC1 (configuration not stated) | 9 | 98.1% | 2.05 µM | 3.09 µM | 99.8% | remaining at 1 h [6]: 46%; remaining at 1 h, 20 µM [7]: 62%; IC50 (Cytochrome P450 2C9): 7.94 µM; remaining at 1 h [8]: 27%; IC50 (Cytochrome P450 3A4): 24 µM; EC50 (Marburgvirus): 3.38 µM; selectivity ratio [9]: 19; remaining at 1 h, 20 µM [10]: 94%
32 | CS(=O)(=O)Nc1ccc(NC(=O)c2ccc(CN3CCCCC3)cc2)cc1 | – | 6.81% | – | – | 3.91% | –
33 | CNS(=O)(=O)c1ccc(NC(=O)c2ccc(CN3CCCCC3)cc2)cc1 | – | 3.3% | – | – | 0% | –
34 | O=C(c1ccc(CN2CCCCC2)cc1)N1CCc2ccc(C(F)(F)F)cc21 | 38 | 59.2% | 1.68 µM | 1.46 µM | 83.7% | remaining at 1 h [6]: 31%; remaining at 1 h, 20 µM [7]: 0%; EC50 (Zaire ebolavirus): 3.22 µM; remaining at 1 h [8]: 0%; EC50 (Marburgvirus): 8.17 µM; selectivity ratio [9]: 39; remaining at 1 h, 20 µM [10]: 85%
35 | O=C(Nc1cccc(C(F)(F)F)c1)c1ccc(CN2CCCCC2)cc1 | 15 | 57.5% | 2.97 µM | 1.41 µM | 82.2% | –
36 | COC(=O)c1ccc(NC(=O)c2ccc(CN3CCOCC3)cc2)cc1 | – | 68.8% | – | – | 57.2% | –
37 | O=C(NCCC1CCCCC1)c1ccc(CN2CCCCC2)cc1 | 25 | 27.3% | 2.32 µM | 7.74 µM | 90.9% | –
38 | CC(c1ccc(C(=O)N2CC(C(C)(C)C)c3ccccc32)cc1)N1CCCCC1 (configuration not stated) | 224 | 92.8% | 0.16 µM | 3.18 µM | 99.9% | remaining at 1 h [6]: 2%; remaining at 1 h, 20 µM [7]: 2%; EC50 (Zaire ebolavirus): 0.87 µM; remaining at 1 h [8]: 0%; EC50 (Marburgvirus): 6.32 µM; selectivity ratio [9]: 137; remaining at 1 h, 20 µM [10]: 88%
39 | N#Cc1ccc(NC(=O)c2ccc(CN3CCCCC3)cc2)cc1 | – | 12.4% | – | – | 0% | –
40 | O=C(c1ccc(CN2CCCCC2)cc1)N1CCc2cc(C(F)(F)F)ccc21 | – | 49.6% | – | – | 56.4% | –
41 | CC(c1ccc(C(=O)NCC2COC3(CCCCC3)O2)cc1)N1CCCCC1 (configuration not stated) | – | 37.2% | – | – | 56% | –
42 | O=C(O)c1ccc(NC(=O)c2ccc(CN3CCCCC3)cc2)cc1 | – | 10.3% | – | – | 3.12% | –
43 | CC(c1ccc(C(=O)Nc2ccc(C3CCCCC3)cc2)cc1)N1CCCCC1 (configuration not stated) | 390 | 88.9% | 0.33 µM | 0.85 µM | 99.3% | remaining at 1 h [6]: 31%; remaining at 1 h, 20 µM [7]: 82%; EC50 (Zaire ebolavirus): 1.8 µM; remaining at 1 h [8]: 24%; EC50 (Marburgvirus): 5.56 µM; selectivity ratio [9]: 54; remaining at 1 h, 20 µM [10]: 88%
